Test results: ChEMBL document CHEMBL1268835, “Property based optimization of δ-lactam HDAC inhibitors for metabolic stability” (Bioorg Med Chem Lett, 2010)

Tests used:
HCT-15 = assay: Growth inhibition of human HCT15 cells; type: functional
NUGC-3 = assay: Growth inhibition of human NUGC3 cells; type: functional
PC-3 = assay: Growth inhibition of human PC3 cells; type: functional, cell-based
NCI-H23 = assay: Growth inhibition of human NCI-H23 cells; type: functional
MDA-MB-231 = assay: Growth inhibition of human MDA-MB-231 cells; type: functional, cell-based
ACHN = assay: Growth inhibition of human ACHN cells; type: functional
[1] = Metabolic stability of the compound in ICR mouse liver microsome assessed as compound remaining at 1 uM in presence of buffer; type: ADME; conditions: liver microsomes, read-out: Stability
How it was run: (§1)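 Test compounds were incubated at 37 °C with ICR mouse liver microsomes, with NADPH, without NADPH, and in buffer alone. Read-out is % parent remaining. The screen used 1 mg protein/ml for 30 min. A separate run used female ICR microsomes at 0.5 mg protein/mL for 60 min with 1 µM compound.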

[2] = Metabolic stability of the compound in ICR mouse liver microsome assessed as compound remaining at 1 uM; type: ADME; conditions: liver microsomes, read-out: Stability; how it was run: as §1
[3] = Metabolic stability of the compound in ICR mouse liver microsome assessed as compound remaining at 1 uM in presence of NADPH; type: ADME; conditions: liver microsomes, read-out: Stability; how it was run: as §1
[4] = Oral bioavailability in BALB/c mouse at 20 mg/kg; type: ADME, organism-based; conditions: in vivo
How it was run: (§2)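 Balb/c mice were dosed intravenously or orally. Parameters come from noncompartmental analysis of mean plasma concentration–time profiles from three animals. Intravenous AUC was taken from 0 to infinity and oral AUC from 0 to 5 h. Oral bioavailability (F) is expressed as %.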

Mus musculus [5] = assay: Half life in BALB/c mouse at 10 mg/kg, iv; conditions: in vivo
[6] = Tmax in BALB/c mouse at 20 mg/kg, po; type: ADME, organism-based; parameters: dose 20 mg/kg, route oral; conditions: in vivo; how it was run: as §2
Mus musculus [7] = assay: (§3) Volume of distribution at steady state in BALB/c mouse at 5 mg/kg, iv; type: ADME, organism-based; parameters: dose 5 mg/kg, route intravenous; conditions: in vivo; how it was run: as §2
[8] = AUC (0 to 5 hrs) in BALB/c mouse at 20 mg/kg, po; type: ADME, organism-based; parameters: dose 20 mg/kg, route oral; conditions: plasma; how it was run: as §2
[9] = Cmax in BALB/c mouse at 20 mg/kg, po; type: ADME, organism-based; parameters: dose 20 mg/kg, route oral; conditions: in vivo; how it was run: as §2
Mus musculus [10] = assay: Clearance in BALB/c mouse at 10 mg/kg, iv; conditions: in vivo
[11] = AUC (0 to infinity) in BALB/c mouse at 5 mg/kg, iv; type: ADME, organism-based; parameters: time infinity, dose 5 mg/kg, route intravenous; conditions: plasma; how it was run: as §2
[12] = Apparent permeability across human Caco-2 cells; type: ADME, cell-based
[13] = as §3; type: ADME, organism-based; parameters: dose 5 mg/kg, route intravenous; conditions: BALB/c, in vivo, read-out: Vdss; how it was run: as §2
[14] = Half life in BALB/c mouse at 20 mg/kg, po; type: ADME, organism-based; parameters: dose 20 mg/kg, route oral; conditions: in vivo; how it was run: as §2
[15] = Clearance in BALB/c mouse at 5 mg/kg, iv; type: ADME, organism-based; parameters: dose 5 mg/kg, route intravenous; conditions: in vivo; how it was run: as §2
[16] = Half life in BALB/c mouse at 5 mg/kg, iv; type: ADME, organism-based; parameters: dose 5 mg/kg, route intravenous; conditions: in vivo; how it was run: as §2

| SMILES | GI50 (HCT-15) [µM] | GI50 (NUGC-3) [µM] | GI50 (PC-3) [µM] | GI50 (NCI-H23) [µM] | GI50 (MDA-MB-231) [µM] | GI50 (ACHN) [µM] | remaining at 1 µM [2] [%] | remaining at 1 µM [3] [%] | also measured |
| --- | --- | --- | --- | --- | --- | --- | --- | --- | --- |
| O=C(CCC1=CCCN(CCc2ccc3ccccc3c2)C1=O)NO | 0.31 | 0.36 | 0.39 | 0.43 | 0.27 | 0.38 |  |  |  |
| O=C(CCC1=CCCN(Cc2cccc(Cl)c2)C1=O)NO | 6.22 | 3.92 | 4.65 | 2.96 | 3.58 | 4.48 | 40.3 | 31.3 | remaining at 1 µM [1]: 103% |
| COc1cccc(CCN2CCC=C(CCC(=O)NO)C2=O)c1 | 3.96 | 4.26 | 4.84 | 7.06 | 3.03 | 7.6 |  |  |  |
| O=C(CCC1=CCCN(CCCc2ccc3ccccc3c2Br)C1=O)NO | 0.53 | 0.79 | 0.3 | 0.49 | 0.56 | 0.46 |  |  |  |
| O=C(CCC1=CCCN(Cc2ccc(Br)cc2F)C1=O)NO | 5.37 |  | 5.81 |  | 3.12 |  | 55 | 31.7 | bioavailability [4]: 14.1%; t1/2 (Mus musculus [5]): 372 min; Tmax [6]: 15 min; Vdss (Mus musculus [7]): 0.8 L/kg; AUC(0-t) at 4 h [8]: 732 ng·h/mL; remaining at 1 µM [1]: 102%; Cmax [9]: 1390 ng/mL; CL (Mus musculus [10]): 65 mL/min/kg; AUC(0-inf) [11]: 2590 ng·h/mL |
| O=C(CCC1=CCCN(CCCCc2ccc(Cl)cc2)C1=O)NO | 3.3 | 1.79 | 4.15 | 2.88 | 2.56 | 2.46 |  |  |  |
| O=C(CCC1=CCCN(CCc2cccc(Br)c2)C1=O)NO | 1.25 | 0.82 | 0.81 | 1.83 | 0.87 | 0.3 |  |  |  |
| O=C(CCC1=CCCN(CCc2ccc(Br)cc2)C1=O)NO | 0.87 |  | 3.41 |  | 1.87 |  | 56.6 | 29.6 | remaining at 1 µM [1]: 104% |
| O=C(CCC1=CCCN(CCCCc2ccc(Br)cc2)C1=O)NO | 3.19 | 2.01 | 4.81 | 2.73 | 3.54 | 2.39 |  |  |  |
| Cc1cccc(CCN2CCC=C(CCC(=O)NO)C2=O)c1 | 4.41 |  | > 10 |  | 4.04 |  |  |  |  |
| O=C1CC2(CCCC2)CC(=O)N1CCCCN1CCN(c2ncccn2)CC1 [BUSPIRONE] |  |  |  |  |  |  | 96.6 | 0.3 | remaining at 1 µM [1]: 106% |
| O=C(CCC1=CCCN(CCc2ccc(Cl)cc2)C1=O)NO | 1.66 | 1.06 | 1.51 | 2.12 | 0.92 | 1.28 |  |  |  |
| O=C(CCC1=CCCN(CCc2cccc(C(F)(F)F)c2)C1=O)NO | 2.35 | 1.7 | 2.47 | 3.97 | 1.9 | 2.64 |  |  |  |
| Cc1ccc(CCCCN2CCC=C(CCC(=O)NO)C2=O)cc1 | 2.94 | 2.13 | 2.53 | 2.79 | 3.05 | 2.49 | 5.7 | 4 | remaining at 1 µM [1]: 99.3% |
| N#Cc1ccc(CN2CCC=C(CCC(=O)NO)C2=O)cc1 | > 10 |  | > 10 |  | 8.17 |  |  |  |  |
| N#Cc1cccc(CN2CCC=C(CCC(=O)NO)C2=O)c1 | > 10 |  | 8.48 |  | 4.18 |  |  |  |  |
| CC(C)(C)c1ccc(CCCN2CCC=C(CCC(=O)NO)C2=O)cc1 | 1.66 | 2.81 | 1.13 | 2 | > 10 | 1.72 | 8 | 3.3 | remaining at 1 µM [1]: 103% |
| CN(C)CCCN1c2ccccc2Sc2ccc(Cl)cc21 [CHLORPROMAZINE] |  |  |  |  |  |  | 86.8 | 1.2 |  |
| COCCc1ccc(OCC(O)CNC(C)C)cc1 (stereo unspecified) [METOPROLOL] |  |  |  |  |  |  |  |  | Papp [12]: 29.6 ×10⁻⁶ cm/s |
| O=C(CCC1=CCCN(CCCCc2ccccc2)C1=O)NO | 5.4 | 3.19 | 3.25 | 5.99 | 2.03 | 1.89 | 8.5 | 8.7 | bioavailability [4]: 1%; Tmax [6]: 15 min; Vd [13]: 0.27 L/kg; half-life [14]: 9 min; clearance [15]: 49.8 mL/min/kg; AUC(0-t) at 4 h [8]: 64.4 ng·h/mL; remaining at 1 µM [1]: 97.3%; Cmax [9]: 197 ng/mL; Papp [12]: 23.9 ×10⁻⁶ cm/s; half-life [16]: 77.4 min; AUC(0-inf) [11]: 1670 ng·h/mL |
| O=C(CCC1=CCCN(CCc2ccccc2Cl)C1=O)NO | 4.21 | 5.93 | 7.25 | 6.5 | 3.91 | 8.71 |  |  |  |
| CC(C)(C)c1ccc(CN2CCC=C(CCC(=O)NO)C2=O)cc1 | 2.94 |  | 5.19 |  | 2.84 | 3 |  |  |  |
| CNC(=C[N+](=O)[O-])NCCSCc1ccc(CN(C)C)o1 [RANITIDINE] |  |  |  |  |  |  |  |  | Papp [12]: 1.5 ×10⁻⁶ cm/s |
| O=C(CCC1=CCCN(CCCCc2ccc(F)cc2)C1=O)NO | > 10 | 9.02 | > 10 | > 10 | > 10 | 9.53 |  |  |  |
| O=C(CCC1=CCCN(CCc2ccc([N+](=O)[O-])cc2)C1=O)NO | > 10 | > 10 | > 10 | > 10 | > 10 | > 10 |  |  |  |
| CC(C)(C)c1ccc(CCN2CCC=C(CCC(=O)NO)C2=O)cc1 | 0.52 | 1.1 | 0.5 | 0.99 | 1.13 | 2.27 |  |  |  |
| O=C(CCC1=CCCN(CCc2ccccc2F)C1=O)NO | 3.6 | 3.78 | 7.07 | 6.09 | 3.02 | 4.47 | 52.7 | 45.3 | remaining at 1 µM [1]: 104% |
| Cc1ccc(CCN2CCC=C(CCC(=O)NO)C2=O)cc1 | 4 | 3.57 | 6.34 | 5.56 | 2.84 | 4.55 |  |  |  |
| O=C(CCC1=CCCN(CCc2ccc(C(F)(F)F)cc2)C1=O)NO | 1.7 |  | 4.82 |  | 1.81 |  |  |  |  |
